Data reported in ChEMBL document CHEMBL1156036, “A class of novel N-(3S-1,2,3,4-tetrahydroisoquinoline-3-carbonyl)-L-amino acid derivatives: their synthesis, anti-thrombotic activity evaluation, and 3D QSAR analysis” (Eur J Med Chem, 2009).
Square brackets hold non-standard residues; d marks the D form. Peptide text beside a SMILES is read from it. Tic = O=C(O)[C@@H]1Cc2ccccc2CN1

Experiments:
Type in all cases: functional
[1] = Antiplatelet aggregatory activity in pig […] assessed as inhibition of thrombin-induced platelet aggregation; conditions: Sus scrofa
In short: (§1)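 Pig blood spun 1000g 10 min for platelet-rich plasma, then 1500g 10 min for platelet-poor plasma; platelets adjusted to 2×10^8/ml with autologous PPP. Test agent in NS (final 100 to 0.001 μM) added to 0.5 ml plasma, then inducer in NS: PAF 0.1 μM, ADP 10 μM, AA 350 μM or thrombin 0.1 U/ml (final). Optical aggregometry, 37 °C, 5 min, six tubes.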

Rattus norvegicus [2] = assay: Antithrombotic activity in Wistar rat assessed as reduction of wet thrombus weight at 5 umol/kg, iv after 15 mins
In short: (§2)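 Male Wistar rats, 250-300 g, given agent dissolved in NS (kept on ice) intravenously; Aspirin 15 μmol/kg as reference, NS as vehicle. Pentobarbital sodium 80.0 mg/kg i.p. Arteriovenous shunt from right carotid artery to left jugular vein via polyethylene tube containing a thread; blood flowed 15 min; wet thrombus weighed, n = 12, mean ± SD.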

[3] = Antiplatelet aggregatory activity in pig […] assessed as inhibition of arachidonic acid-induced platelet aggregation; conditions: Sus scrofa; in short: as §1
[4] = Antiplatelet aggregatory activity in pig […] assessed as inhibition of ADP-induced platelet aggregation; conditions: Sus scrofa; in short: as §1
[5] = Antiplatelet aggregatory activity in pig […] assessed as inhibition of platelet-activating factor-induced platelet aggregation; conditions: Sus scrofa; in short: as §1
Rattus norvegicus [6] = species: Rattus norvegicus; assay: Ratio of compound antithrombotic potency to aspirin antithrombotic potency in Wistar rat assessed as reduction of wet thrombus weight
Rattus norvegicus [7] = assay: Antithrombotic activity in Wistar rat assessed as reduction of wet thrombus weight at 15 umol/kg, po after 15 mins
Rattus norvegicus [8] = assay: Antithrombotic activity in Wistar rat assessed as reduction of wet thrombus weight at 15 umol/kg, iv after 15 mins; in short: as §2

Row | SMILES | IC50 [1] [nM] | IC50 [3] [nM] | IC50 [4] [nM] | IC50 [5] [nM] | Activity (Rattus norvegicus [2]) [mg] | Ratio (Rattus norvegicus [6]) | Activity (Rattus norvegicus [7]) [mg] | Activity (Rattus norvegicus [8]) [mg]
1 | O=C(O)[C@H](Cc1ccccc1)NC(=O)[C@@H]1Cc2ccccc2CN1 (H-[Tic]-Phe-OH) | 336 | 553 | 188 | 218 | 19.11 | >30 |  | 
2 | N[C@@H](Cc1ccc(O)cc1)C(=O)N1Cc2ccccc2C[C@H]1C(=O)O (H-Tyr-[Tic]-OH) | 736 | 535 |  | 668 | 20.92 |  |  | 
3 | CC[C@H](C)[C@H](NC(=O)[C@@H]1Cc2ccccc2CN1)C(=O)O (H-[Tic]-Ile-OH) | 657 | 443 | 540 | 938 | 20.03 | >30 |  | 
4 | O=C(O)[C@@H]1Cc2ccccc2CN1 | 881 | 452 | 552 | 960 |  |  | 23.88 | 21.52
5 | O=C(O)[C@H](Cc1c[nH]cn1)NC(=O)[C@@H]1Cc2ccccc2CN1 (H-[Tic]-His-OH) | 370 | 491 | 661 | 724 | 20.86 | >30 |  | 
6 | CC(=O)Oc1ccccc1C(=O)O [ASPIRIN] |  |  |  |  |  |  |  | 27.6
7 | CC(C)[C@H](NC(=O)[C@@H]1Cc2ccccc2CN1)C(=O)O (H-[Tic]-Val-OH) | 199 | 388 | 382 | 943 | 19.2 | >30 |  | 
8 | O=C(O)[C@H](CO)NC(=O)[C@@H]1Cc2ccccc2CN1 (H-[Tic]-Ser-OH) | 841 | 416 | 388 | 942 | 23.58 | >30 |  | 
9 | O=C(O)[C@H](Cc1c[nH]c2ccccc12)NC(=O)[C@@H]1Cc2ccccc2CN1 (H-[Tic]-Trp-OH) | 234 | 374 | 120 | 668 | 21.3 | >30 |  | 
10 | O=C(O)C[C@H](NC(=O)[C@@H]1Cc2ccccc2CN1)C(=O)O (H-[Tic]-Asp-OH) | 157 | 391 | 329 | 633 | 21.67 | >30 |  | 
11 | C[C@@H](O)[C@H](NC(=O)[C@@H]1Cc2ccccc2CN1)C(=O)O (H-[Tic]-Thr-OH) | 763 | 418 | 164 | 588 | 21.25 | >30 |  | 
12 | NC(=O)C[C@H](NC(=O)[C@@H]1Cc2ccccc2CN1)C(=O)O (H-[Tic]-Asn-OH) | 551 | 166 | 470 | 153 | 20.24 | >30 |  | 
13 | O=C(O)[C@H](Cc1ccc(O)cc1)NC(=O)[C@@H]1Cc2ccccc2CN1 (H-[Tic]-Tyr-OH) | 970 | 390 | 481 | 1150 | 19.31 | >30 |  | 
14 | O=C(O)CC[C@H](NC(=O)[C@@H]1Cc2ccccc2CN1)C(=O)O (H-[Tic]-Glu-OH) | 545 | 356 | 482 | 176 | 19.69 | >30 |  | 
15 | CC(C)C[C@H](NC(=O)[C@@H]1Cc2ccccc2CN1)C(=O)O (H-[Tic]-Leu-OH) | 454 | 290 | 478 | 1610 | 20.23 | >30 |  | 
16 | NCCCC[C@H](NC(=O)[C@@H]1Cc2ccccc2CN1)C(=O)O (H-[Tic]-Lys-OH) | 733 | 277 | 194 | 1040 | 21.28 | >30 |  | 
17 | C[C@H](NC(=O)[C@@H]1Cc2ccccc2CN1)C(=O)O (H-[Tic]-Ala-OH) | 485 | 104 | 350 | 352 | 21.4 | >30 |  | 
18 | O=C(O)CNC(=O)[C@@H]1Cc2ccccc2CN1 (H-[Tic]-Gly-OH) | 306 | 108 | 496 | 791 | 20.24 | >30 |  | 
19 | O=C(O)[C@H](CS)NC(=O)[C@@H]1Cc2ccccc2CN1 (H-[Tic]-Cys-OH) | 386 | 460 | 231 | 780 | 20.91 | >30 |  | 

The next lines start with results.

Row | IC50 [1] [nM] | IC50 [3] [nM] | IC50 [4] [nM] | IC50 [5] [nM] | SMILES | Activity (Rattus norvegicus [2]) [mg] | Ratio (Rattus norvegicus [6]) | Activity (Rattus norvegicus [7]) [mg] | Activity (Rattus norvegicus [8]) [mg]
20 | 312 | 191 | 229 | 376 | CSCC[C@H](NC(=O)[C@@H]1Cc2ccccc2CN1)C(=O)O (H-[Tic]-Met-OH) | 21.74 | >30 |  | 
21 | 185 | 103 | 364 | 1400 | O=C(O)[C@@H]1CCCN1C(=O)[C@@H]1Cc2ccccc2CN1 (H-[Tic]-Pro-OH) | 20.25 | >30 |  | 
22 |  | 382 | 265 | 409 | CSCC[C@H](N)C(=O)N1Cc2ccccc2C[C@H]1C(=O)O (H-Met-[Tic]-OH) | 19.56 |  |  | 
23 | 495 | 430 | 534 | 360 | NC(=O)C[C@H](N)C(=O)N1Cc2ccccc2C[C@H]1C(=O)O (H-Asn-[Tic]-OH) | 22.66 |  |  | 
24 | 565 | 298 | 210 | 517 | N=C(N)NCCC[C@H](N)C(=O)N1Cc2ccccc2C[C@H]1C(=O)O (H-Arg-[Tic]-OH) | 20.06 |  |  | 
25 | 589 | 369 | 494 | 544 | N[C@@H](CCC(=O)O)C(=O)N1Cc2ccccc2C[C@H]1C(=O)O (H-Glu-[Tic]-OH) | 20.87 |  |  | 
26 | 730 | 573 | 336 | 891 | CC(C)C[C@H](N)C(=O)N1Cc2ccccc2C[C@H]1C(=O)O (H-Leu-[Tic]-OH) | 19.12 |  |  | 
27 | 829 | 521 | 323 | 472 | NCCCC[C@H](N)C(=O)N1Cc2ccccc2C[C@H]1C(=O)O (H-Lys-[Tic]-OH) | 21.31 |  |  | 
28 | 498 | 572 | 103 | 267 | N[C@@H](CO)C(=O)N1Cc2ccccc2C[C@H]1C(=O)O (H-Ser-[Tic]-OH) | 18 |  |  | 
29 | 674 | 238 | 315 | 831 | CC[C@H](C)[C@H](N)C(=O)N1Cc2ccccc2C[C@H]1C(=O)O (H-Ile-[Tic]-OH) | 21.14 |  |  | 
30 | 684 | 351 | 324 | 670 | N[C@@H](Cc1c[nH]cn1)C(=O)N1Cc2ccccc2C[C@H]1C(=O)O (H-His-[Tic]-OH) | 21.78 |  |  | 
31 | 851 | 666 | 370 |  | N[C@@H](Cc1ccccc1)C(=O)N1Cc2ccccc2C[C@H]1C(=O)O (H-Phe-[Tic]-OH) | 22.23 |  |  | 
32 | 555 | 407 | 302 | 392 | NC(=O)CC[C@H](N)C(=O)N1Cc2ccccc2C[C@H]1C(=O)O (H-Gln-[Tic]-OH) | 21.3 |  |  | 
33 | 590 | 526 | 373 |  | O=C(O)[C@@H]1Cc2ccccc2CN1C(=O)[C@@H]1CCCN1 (H-Pro-[Tic]-OH) | 21.09 |  |  | 
34 | 761 | 440 | 365 | 875 | NCC(=O)N1Cc2ccccc2C[C@H]1C(=O)O (H-Gly-[Tic]-OH) | 21.17 |  |  | 
35 | 935 | 494 | 235 | 138 | NC(=O)CC[C@H](NC(=O)[C@@H]1Cc2ccccc2CN1)C(=O)O (H-[Tic]-Gln-OH) | 22.08 | >30 |  | 
36 | 741 | 452 | 651 | 945 | C[C@H](N)C(=O)N1Cc2ccccc2C[C@H]1C(=O)O (H-Ala-[Tic]-OH) | 20.3 |  |  | 
37 | 653 | 423 | 389 | 632 | CC(C)[C@H](N)C(=O)N1Cc2ccccc2C[C@H]1C(=O)O (H-Val-[Tic]-OH) | 20.12 |  |  | 
38 |  | 344 | 345 | 383 | N[C@@H](CC(=O)O)C(=O)N1Cc2ccccc2C[C@H]1C(=O)O (H-Asp-[Tic]-OH) | 20.3 |  |  | 
39 | 879 | 215 | 240 | 404 | C[C@@H](O)[C@H](N)C(=O)N1Cc2ccccc2C[C@H]1C(=O)O (H-Thr-[Tic]-OH) | 20.73 |  |  | 
